Experimental data published in ChEMBL document CHEMBL4190282, “The Conjugated Double Bond of Coniferyl Aldehyde Is Essential for Heat Shock Factor 1 Mediated Cytotoprotection” (J Nat Prod, 2017).
Calls of active or inactive are those of the source.

Legend:
[1] = biological target: T1, Heat shock factor protein 1 (Mus musculus) (UniProt P38532); experiment: Activation of HSF1 in MEF assessed as protection against IR-induced caspase3 cleavage at 3 uM pretreated for 1 hr followed by 10 Gy irradiation measured after 48 hrs by immunoblotting analysis; type: cell-based
T1 sequence (whole entry): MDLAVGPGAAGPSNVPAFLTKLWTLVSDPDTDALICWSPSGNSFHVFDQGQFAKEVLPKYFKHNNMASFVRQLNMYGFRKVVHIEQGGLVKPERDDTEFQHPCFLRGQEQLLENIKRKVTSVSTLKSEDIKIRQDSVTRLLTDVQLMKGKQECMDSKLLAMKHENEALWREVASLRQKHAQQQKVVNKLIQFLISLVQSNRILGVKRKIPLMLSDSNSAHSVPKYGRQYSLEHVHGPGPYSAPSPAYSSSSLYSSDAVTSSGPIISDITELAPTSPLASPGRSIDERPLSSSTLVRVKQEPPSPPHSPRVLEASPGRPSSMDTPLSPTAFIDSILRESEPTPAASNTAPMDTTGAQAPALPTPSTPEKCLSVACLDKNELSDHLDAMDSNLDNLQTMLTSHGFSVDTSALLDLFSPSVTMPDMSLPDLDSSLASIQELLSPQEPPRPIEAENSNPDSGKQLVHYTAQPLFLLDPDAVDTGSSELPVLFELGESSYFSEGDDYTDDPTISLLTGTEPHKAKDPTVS
Summary of the method: (§1)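 HSF1+/+ or HSF1−/− MEFs in DMEM with heat-inactivated 10% FBS, nonessential amino acids, glutamine, HEPES, 37 °C, 5% CO2. 1 h pretreatment at 3 μM, then 0.5 μM paclitaxel or 20 μM cisplatin for 24 h, or 10 Gy 137Cs γ-rays (3.81 Gy/min) for 48 h. Cleaved PARP and caspase-3 immunoblotted; bands normalized to loading control, fold-change vs negative control, ≥3 independent experiments.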

L132 = experiment: Cytoprotective activity against IR-induced cell death in human L-132 cells at 3 uM pretreated for 1 hr followed by 10 Gy irradiation measured after 48 hrs by FACS analysis; type: functional, cell-based
Summary of the method: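 L132 cells in RPMI with 10% FBS. 1 h pretreatment at 3 μM, then 0.5 μM paclitaxel or 20 μM cisplatin for 24 h, or 10 Gy γ-rays for 48 h. Cells trypsinized, washed, stained with propidium iodide and analysed by flow cytometry. Means ± SD of ≥3 independent experiments, fold-change vs negative control.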

[2] = biological target: T1, Heat shock factor protein 1 (Mus musculus); experiment: Activation of HSF1 in MEF assessed as protection against paclitaxel-induced PARP cleavage at 3 uM pretreated for 1 hr followed by paclitaxel addition measured after 24 hrs by immunoblotting analysis; type: cell-based; summary of the method: as §1
[3] = biological target: T2, Heat shock factor protein 1 (Homo sapiens) (UniProt Q00613); experiment: Activation of HSF1 in human L132 cells assessed as increase in HSP27 protein levels after 12 hrs by immunoblotting analysis; type: cell-based
T2 sequence (whole entry): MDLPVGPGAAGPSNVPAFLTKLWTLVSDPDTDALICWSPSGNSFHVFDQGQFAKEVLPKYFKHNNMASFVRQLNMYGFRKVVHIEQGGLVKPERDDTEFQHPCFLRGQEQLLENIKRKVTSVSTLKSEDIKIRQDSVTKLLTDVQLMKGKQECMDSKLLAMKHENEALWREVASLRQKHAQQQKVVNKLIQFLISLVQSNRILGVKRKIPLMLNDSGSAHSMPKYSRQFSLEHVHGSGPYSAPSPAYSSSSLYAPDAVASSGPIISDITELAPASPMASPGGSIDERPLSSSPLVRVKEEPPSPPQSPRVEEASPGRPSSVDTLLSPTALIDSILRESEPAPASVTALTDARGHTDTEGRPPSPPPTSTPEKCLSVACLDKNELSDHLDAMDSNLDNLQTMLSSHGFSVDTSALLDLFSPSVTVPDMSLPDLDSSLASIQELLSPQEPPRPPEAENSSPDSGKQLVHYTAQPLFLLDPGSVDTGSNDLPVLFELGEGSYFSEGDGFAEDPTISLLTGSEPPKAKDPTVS
Summary of the method: (§2)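 L132 cells treated at 3 μM for 12 h, or at various doses for 12 h, or at 3 μM over a time course. Lysates resolved by SDS-PAGE, blotted to nitrocellulose, milk-blocked, primary antibodies 18 h at 4 °C, ECL detection. HSP27, HSP70 and Ser326-phospho-HSF1 bands normalized to loading control; ≥3 independent experiments; celastrol 1 μM positive control.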

[4] = biological target: T2, Heat shock factor protein 1 (Homo sapiens); experiment: Activation of HSF1 in human L132 cells assessed as increase in HSP27 protein levels at 3 uM by immunoblotting analysis; type: cell-based; conditions: TDE = time-dependent effect; summary of the method: as §2

Measured: Activity

COc1cc(/C=C/C=O)ccc1O [CONIFERYL ALDEHYDE]
active: [1] | L132 | [2] | [3] Dose-dependent effect

COc1cc(/C=C/CO)ccc1O [CONIFERYL ALCOHOL]
active: [4] Tde | [1] | L132 | [2]
